Assays:
[1] = molecular target: Cyclin-dependent kinase 4/cyclin D (Homo sapiens, UniProt P11802); assay: (§1) Inhibition of [32P]ATP binding to Cyclin dependant kinase 4-cyclin D; assay type: protein-complex assay
Method in brief: (§2)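 Human recombinant Cdk–cyclin holoenzymes expressed in insect cells via baculovirus. Each reaction held 20 ng enzyme, 1 µg GST-retinoblastoma substrate and inhibitor dilutions in 20 mM Tris pH 7.4, 50 mM NaCl, 1 mM DTT, 10 mM MgCl2. Started with [32P]ATP (0.25 µCi), at 25 µM for Cdk4 or 12 µM for Cdk2/E, Cdk2/A and Cdc2/B. Ran 15 min at 25 °C. Stopped with TCA and precipitated ≥1 h at 4 °C.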

[2] = molecular target: Cyclin-dependent kinase 2/cyclin E (Homo sapiens, UniProt P24941); assay: Inhibition of [32P]ATP binding to Cyclin dependent kinase 2-cyclin E; assay type: protein-complex assay
Method in brief: (§3)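 Human recombinant Cdk–cyclin holoenzymes expressed in insect cells via baculovirus. Each reaction held 20 ng enzyme, 1 µg GST-retinoblastoma substrate and inhibitor dilutions in 20 mM Tris pH 7.4, 50 mM NaCl, 1 mM DTT, 10 mM MgCl2. Stopped with TCA and precipitated ≥1 h at 4 °C.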

[3] = molecular target: Cyclin-dependent kinase 2/cyclin A (Homo sapiens, UniProt P24941); assay: (§4) Inhibition of [32P]ATP binding to Cyclin dependent kinase 2-cyclin A; assay type: protein-complex assay; method in brief: as §3
[4] = molecular target: Cyclin-dependent kinase 1/cyclin B (Homo sapiens, UniProt P06493); assay: Inhibition of [32P]ATP binding to Cyclin dependent kinase 1-cyclin B; assay type: protein-complex assay; method in brief: as §2
[5] = molecular target: Ribosomal protein S6 kinase alpha-5 (Homo sapiens, UniProt O75582); assay: Inhibition of mitogen and stress-activated protein kinase-1(MSK-1 kinase)
Sequence of Ribosomal protein S6 kinase alpha-5 (O75582 whole entry): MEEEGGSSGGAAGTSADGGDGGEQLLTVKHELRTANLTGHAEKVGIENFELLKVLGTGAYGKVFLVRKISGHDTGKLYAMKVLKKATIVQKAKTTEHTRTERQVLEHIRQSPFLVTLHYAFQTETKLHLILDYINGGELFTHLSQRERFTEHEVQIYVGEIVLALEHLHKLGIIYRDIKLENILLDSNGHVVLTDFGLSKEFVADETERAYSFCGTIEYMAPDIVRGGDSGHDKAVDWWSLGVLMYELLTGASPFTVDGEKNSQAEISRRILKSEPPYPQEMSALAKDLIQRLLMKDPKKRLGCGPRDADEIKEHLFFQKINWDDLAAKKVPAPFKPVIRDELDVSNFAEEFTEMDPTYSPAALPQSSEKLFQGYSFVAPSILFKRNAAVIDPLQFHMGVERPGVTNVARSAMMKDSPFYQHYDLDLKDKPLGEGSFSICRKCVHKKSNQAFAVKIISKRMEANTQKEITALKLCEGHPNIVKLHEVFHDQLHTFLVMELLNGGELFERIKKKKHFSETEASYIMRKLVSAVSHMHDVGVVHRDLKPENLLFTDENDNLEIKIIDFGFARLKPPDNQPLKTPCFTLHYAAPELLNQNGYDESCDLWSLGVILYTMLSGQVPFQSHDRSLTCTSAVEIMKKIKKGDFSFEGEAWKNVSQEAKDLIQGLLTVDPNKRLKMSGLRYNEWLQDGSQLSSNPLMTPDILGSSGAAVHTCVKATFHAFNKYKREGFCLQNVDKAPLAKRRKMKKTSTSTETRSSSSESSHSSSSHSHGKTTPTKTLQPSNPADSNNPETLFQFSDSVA

[6] = molecular target: T1, MAP kinase-activated protein kinase 5 (Homo sapiens, UniProt Q8IW41); assay: Inhibition of p38-regulated/activated kinase (PRAK)
T1 sequence (Q8IW41 whole entry): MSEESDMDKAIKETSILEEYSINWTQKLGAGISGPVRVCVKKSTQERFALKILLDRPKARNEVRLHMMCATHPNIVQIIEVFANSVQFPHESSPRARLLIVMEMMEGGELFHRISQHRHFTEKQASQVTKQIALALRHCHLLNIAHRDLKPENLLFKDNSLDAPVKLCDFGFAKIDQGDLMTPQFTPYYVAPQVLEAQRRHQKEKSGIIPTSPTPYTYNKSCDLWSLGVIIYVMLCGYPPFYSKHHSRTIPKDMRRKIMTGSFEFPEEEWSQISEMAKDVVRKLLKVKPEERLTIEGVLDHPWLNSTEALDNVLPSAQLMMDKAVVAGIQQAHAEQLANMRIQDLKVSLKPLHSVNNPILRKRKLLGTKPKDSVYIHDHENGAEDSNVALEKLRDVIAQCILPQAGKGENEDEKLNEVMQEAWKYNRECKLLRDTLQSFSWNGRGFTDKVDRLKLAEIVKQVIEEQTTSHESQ

[7] = Inhibition of 3-phosphoinisitide-dependent protein kinase-1
[8] = Inhibition of Tyrosine-protein kinase CSK
[9] = molecular target: Cyclin-dependent kinase 4/cyclin D (Homo sapiens, UniProt P11802+P24385+P30281+P30279); assay: as §1; assay type: protein-complex assay; method in brief: as §2
Sequence of Cyclin-dependent kinase 4/cyclin D (Homo sapiens, UniProt P11802+P24385+P30281+P30279) (P11802 whole entry): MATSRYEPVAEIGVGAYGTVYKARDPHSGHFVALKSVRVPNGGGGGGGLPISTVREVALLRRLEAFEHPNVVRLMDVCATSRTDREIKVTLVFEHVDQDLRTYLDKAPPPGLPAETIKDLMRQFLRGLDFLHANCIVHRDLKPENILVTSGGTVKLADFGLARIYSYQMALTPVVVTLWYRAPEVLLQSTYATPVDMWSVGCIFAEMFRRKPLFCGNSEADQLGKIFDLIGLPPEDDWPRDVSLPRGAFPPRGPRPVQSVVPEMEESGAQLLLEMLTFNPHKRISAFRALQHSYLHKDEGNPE
Sequence of Cyclin-dependent kinase 4/cyclin D (Homo sapiens, UniProt P11802+P24385+P30281+P30279) (P24385 whole entry): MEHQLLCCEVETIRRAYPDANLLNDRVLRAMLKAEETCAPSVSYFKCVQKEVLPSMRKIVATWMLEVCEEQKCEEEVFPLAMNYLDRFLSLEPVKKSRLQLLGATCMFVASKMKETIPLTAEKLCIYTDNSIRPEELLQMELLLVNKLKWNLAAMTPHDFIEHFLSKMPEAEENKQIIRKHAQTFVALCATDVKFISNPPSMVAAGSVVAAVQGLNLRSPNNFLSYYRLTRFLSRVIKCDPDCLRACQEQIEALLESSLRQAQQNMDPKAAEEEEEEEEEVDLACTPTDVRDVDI
Sequence of Cyclin-dependent kinase 4/cyclin D (Homo sapiens, UniProt P11802+P24385+P30281+P30279) (P30281 whole entry): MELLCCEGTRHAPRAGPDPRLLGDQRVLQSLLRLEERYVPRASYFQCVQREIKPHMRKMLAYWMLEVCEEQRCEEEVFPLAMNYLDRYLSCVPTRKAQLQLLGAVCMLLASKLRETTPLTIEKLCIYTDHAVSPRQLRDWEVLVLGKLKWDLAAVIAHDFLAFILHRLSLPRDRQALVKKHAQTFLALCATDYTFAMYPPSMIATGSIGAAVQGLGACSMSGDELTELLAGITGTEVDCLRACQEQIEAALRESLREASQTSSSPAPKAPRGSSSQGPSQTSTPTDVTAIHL
Sequence of Cyclin-dependent kinase 4/cyclin D (Homo sapiens, UniProt P11802+P24385+P30281+P30279) (P30279 whole entry): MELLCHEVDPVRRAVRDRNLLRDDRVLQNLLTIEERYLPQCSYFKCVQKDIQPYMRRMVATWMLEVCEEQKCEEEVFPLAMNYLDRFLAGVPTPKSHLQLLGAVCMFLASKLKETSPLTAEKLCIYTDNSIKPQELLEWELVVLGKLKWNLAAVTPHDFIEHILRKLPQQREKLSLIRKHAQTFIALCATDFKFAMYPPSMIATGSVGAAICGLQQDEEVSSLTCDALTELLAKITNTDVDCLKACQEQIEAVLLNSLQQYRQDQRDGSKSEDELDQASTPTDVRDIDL

[10] = molecular target: Ribosomal protein S6 kinase (P70S6K) (Homo sapiens, UniProt P23443+Q9UBS0); assay: Inhibition of Ribosomal protein S6 kinase (p70S6K1); assay type: protein-complex assay
Sequence of Ribosomal protein S6 kinase (P70S6K) (Q9UBS0 whole entry): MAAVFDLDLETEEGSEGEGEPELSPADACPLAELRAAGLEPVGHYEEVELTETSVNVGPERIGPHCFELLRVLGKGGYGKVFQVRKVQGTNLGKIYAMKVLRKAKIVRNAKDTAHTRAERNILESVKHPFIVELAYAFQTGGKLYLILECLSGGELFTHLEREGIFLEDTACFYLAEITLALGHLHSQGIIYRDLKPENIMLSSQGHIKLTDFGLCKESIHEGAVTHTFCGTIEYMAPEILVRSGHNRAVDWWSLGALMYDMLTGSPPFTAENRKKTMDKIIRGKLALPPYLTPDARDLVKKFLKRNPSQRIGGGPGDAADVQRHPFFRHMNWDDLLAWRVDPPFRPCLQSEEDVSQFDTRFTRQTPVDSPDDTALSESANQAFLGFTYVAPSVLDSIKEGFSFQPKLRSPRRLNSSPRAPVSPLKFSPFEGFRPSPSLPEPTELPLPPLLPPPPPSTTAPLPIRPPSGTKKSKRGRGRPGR
Sequence of Ribosomal protein S6 kinase (P70S6K) (P23443 whole entry): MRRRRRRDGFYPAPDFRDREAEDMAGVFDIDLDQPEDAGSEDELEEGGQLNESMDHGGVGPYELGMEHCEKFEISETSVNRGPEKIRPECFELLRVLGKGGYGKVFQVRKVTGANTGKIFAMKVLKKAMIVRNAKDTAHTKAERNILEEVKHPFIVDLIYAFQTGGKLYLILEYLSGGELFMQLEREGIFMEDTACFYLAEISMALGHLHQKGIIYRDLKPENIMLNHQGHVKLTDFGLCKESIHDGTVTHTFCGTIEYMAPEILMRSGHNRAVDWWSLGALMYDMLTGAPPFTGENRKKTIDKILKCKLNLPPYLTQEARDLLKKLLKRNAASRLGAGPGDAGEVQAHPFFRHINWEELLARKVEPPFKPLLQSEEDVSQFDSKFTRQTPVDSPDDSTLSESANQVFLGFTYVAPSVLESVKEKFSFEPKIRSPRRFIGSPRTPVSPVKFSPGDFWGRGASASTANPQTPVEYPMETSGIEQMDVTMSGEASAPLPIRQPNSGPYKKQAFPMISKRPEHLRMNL

[11] = Inhibition of Mitogen activated protein kinase kinase 1
[12] = Inhibition of Phosphorylase kinase
[13] = molecular target: MAP kinase-activated protein kinase 2 (Homo sapiens, UniProt P49137); assay: Inhibition of MAP kinase-activated protein kinase 2
Sequence of MAP kinase-activated protein kinase 2 (P49137 whole entry): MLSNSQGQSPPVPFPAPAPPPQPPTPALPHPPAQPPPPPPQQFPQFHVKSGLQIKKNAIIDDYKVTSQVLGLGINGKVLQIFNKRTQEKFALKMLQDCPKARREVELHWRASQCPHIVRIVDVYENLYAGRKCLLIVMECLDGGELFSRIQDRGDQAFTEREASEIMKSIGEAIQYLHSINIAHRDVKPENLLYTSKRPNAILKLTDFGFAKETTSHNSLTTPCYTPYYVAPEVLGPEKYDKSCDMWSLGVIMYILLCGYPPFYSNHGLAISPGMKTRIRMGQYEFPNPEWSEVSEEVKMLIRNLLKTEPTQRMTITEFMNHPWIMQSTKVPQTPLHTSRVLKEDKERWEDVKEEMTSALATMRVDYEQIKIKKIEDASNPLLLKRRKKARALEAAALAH

[14] = Inhibition of Protein Kinase A; set-up: species or system Homo sapiens
[15] = molecular target: c-Jun N-terminal kinase, JNK (Homo sapiens, UniProt P45983+P53779+P45984); assay: Inhibition of c-Jun N-terminal kinase; assay type: protein assay
[16] = molecular target: Fibroblast growth factor receptor (Homo sapiens, UniProt P22607+P11362+P22455+P21802); assay: Inhibition of Fibroblast growth factor receptor; assay type: protein assay
MDA-MB-435 = assay: In vitro inhibitory concentration is measured by the incorporation of [14C]thymidine in human breast carcinoma MDA-MB-435 cell line; assay type: functional, cell-based
[17] = molecular target: Mitogen-activated protein kinase 11 (Homo sapiens, UniProt Q15759); assay: Inhibition of Stress activated protein kinase 2b
Sequence of Mitogen-activated protein kinase 11 (Q15759 whole entry): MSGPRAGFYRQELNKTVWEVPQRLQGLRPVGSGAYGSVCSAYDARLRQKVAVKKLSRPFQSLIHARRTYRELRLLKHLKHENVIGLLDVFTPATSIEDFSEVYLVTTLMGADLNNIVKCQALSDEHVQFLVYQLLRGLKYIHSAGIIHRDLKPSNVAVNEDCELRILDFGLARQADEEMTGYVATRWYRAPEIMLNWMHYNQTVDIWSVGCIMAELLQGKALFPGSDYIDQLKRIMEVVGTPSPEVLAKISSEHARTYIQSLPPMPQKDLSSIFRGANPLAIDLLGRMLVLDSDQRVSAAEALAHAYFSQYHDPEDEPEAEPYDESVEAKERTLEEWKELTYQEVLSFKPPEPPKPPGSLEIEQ

[18] = molecular target: Glycogen synthase kinase-3 beta (Homo sapiens, UniProt P49841); assay: Inhibition of Glycogen synthase kinase 3 beta
Sequence of Glycogen synthase kinase-3 beta (P49841 whole entry): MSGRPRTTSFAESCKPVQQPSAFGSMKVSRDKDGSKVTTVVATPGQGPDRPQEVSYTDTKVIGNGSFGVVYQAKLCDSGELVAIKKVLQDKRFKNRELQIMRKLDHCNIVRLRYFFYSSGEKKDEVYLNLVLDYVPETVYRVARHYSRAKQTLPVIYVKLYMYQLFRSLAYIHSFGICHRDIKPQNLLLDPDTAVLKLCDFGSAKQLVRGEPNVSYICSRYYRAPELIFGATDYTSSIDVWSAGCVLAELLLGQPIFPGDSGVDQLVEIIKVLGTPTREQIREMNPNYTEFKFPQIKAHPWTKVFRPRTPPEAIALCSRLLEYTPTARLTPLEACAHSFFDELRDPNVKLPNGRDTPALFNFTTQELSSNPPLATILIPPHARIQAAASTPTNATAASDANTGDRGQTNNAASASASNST

[19] = molecular target: Mitogen-activated protein kinase 14 (Homo sapiens, UniProt Q16539); assay: Inhibition of Stress activated protein kinase 2a
Sequence of Mitogen-activated protein kinase 14 (Q16539 whole entry): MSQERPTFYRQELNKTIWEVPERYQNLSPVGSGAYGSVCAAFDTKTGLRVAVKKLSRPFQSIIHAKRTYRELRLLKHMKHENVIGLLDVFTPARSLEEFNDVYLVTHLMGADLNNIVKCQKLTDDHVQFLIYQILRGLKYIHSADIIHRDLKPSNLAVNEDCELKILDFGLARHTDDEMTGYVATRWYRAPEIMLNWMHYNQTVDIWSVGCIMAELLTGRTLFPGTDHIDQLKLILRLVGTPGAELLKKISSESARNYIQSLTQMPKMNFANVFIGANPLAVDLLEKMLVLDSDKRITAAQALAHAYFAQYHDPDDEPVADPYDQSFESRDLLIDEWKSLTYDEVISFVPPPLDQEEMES

[20] = molecular target: Mitogen-activated protein kinase 1 (Homo sapiens, UniProt P28482); assay: Inhibition of Mitogen activated protein kinase (MAPK2/erk2)
Sequence of Mitogen-activated protein kinase 1 (P28482 whole entry): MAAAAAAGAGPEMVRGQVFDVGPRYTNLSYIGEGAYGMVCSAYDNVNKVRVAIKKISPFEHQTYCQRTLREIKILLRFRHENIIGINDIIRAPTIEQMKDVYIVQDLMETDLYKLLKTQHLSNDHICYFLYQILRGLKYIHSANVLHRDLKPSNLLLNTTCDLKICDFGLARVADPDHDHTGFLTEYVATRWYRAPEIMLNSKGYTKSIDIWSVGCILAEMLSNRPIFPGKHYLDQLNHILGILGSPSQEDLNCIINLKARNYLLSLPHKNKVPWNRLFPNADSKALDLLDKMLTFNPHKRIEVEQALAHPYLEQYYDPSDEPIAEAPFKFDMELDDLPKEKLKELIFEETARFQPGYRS

[21] = molecular target: Serine/threonine-protein kinase AKT (Homo sapiens, UniProt P31751+Q9Y243+P31749); assay: Inhibition of Protein kinase B; assay type: protein assay
Protein kinase C (PKC) = assay: Inhibition of Protein Kinase C; assay type: protein assay, Homo sapiens
[22] = molecular target: Cyclin-dependent kinase 2/cyclin A (Homo sapiens, UniProt P24941+P20248+P78396); assay: as §4; assay type: protein-complex assay; method in brief: as §3

Row | IC50 [1] [nM] | IC50 [2] [nM] | IC50 [3] [nM] | IC50 [4] [nM] | Structure (SMILES) | also measured
1 | 7 | 39 | 14 |  | CN1CCN(c2ccc(Nc3ncc4ccc(=O)n(C5CCCC5)c4n3)cc2)CC1 | 
2 |  | 80 |  |  | O=c1ccc2cnc(Nc3ccc(N4CCNCC4)cc3)nc2n1C1CCCC1 | 
3 | 1080 | > 5000 | > 5000 | > 5000 | Cc1cc(=O)n(CCC(C)C)c2nc(Nc3ccc(N4CCNCC4)cc3)ncc12 | 
4 | 32 | > 5000 | > 5000 | > 5000 | Cc1c(C(=O)O)c(=O)n(C2CCCC2)c2nc(Nc3ccc(N4CCNCC4)cc3)ncc12 | 
5 | 240 | > 5000 |  | > 5000 | Cc1cc(=O)n(C2CCCC2)c2nc(Nc3ccc(N4C[C@@H](C)N[C@@H](C)C4)cc3)ncc12 | 
6 |  |  |  |  | CC(=O)c1c(C)c2cnc(Nc3ccc(N4CCNCC4)cc3)nc2n(C2CCCC2)c1=O | IC50 [5]: > 10000 nM; IC50 [6]: > 10000 nM; IC50 [7]: > 10000 nM; IC50 [8]: > 10000 nM; IC50 [9]: 2 nM; IC50 [10]: > 10000 nM; IC50 [11]: > 10000 nM; IC50 [12]: > 10000 nM; IC50 [13]: > 10000 nM; IC50 [14]: > 10000 nM; IC50 [15]: > 10000 nM; IC50 [16]: 1860 nM; IC50 (MDA-MB-435): 32 nM; IC50 [17]: > 10000 nM; IC50 [18]: > 10000 nM; IC50 [19]: > 10000 nM; IC50 [20]: > 10000 nM; IC50 [21]: > 10000 nM; IC50 (Protein kinase C (PKC)): > 10000 nM
7 | 4 | > 5000 | 2820 | > 5000 | COC(=O)c1c(C)c2cnc(Nc3ccc(N4CCNCC4)cc3)nc2n(C2CCCC2)c1=O | 
8 | 28 | > 5000 | > 5000 | > 5000 | Cc1cc(=O)n(C2CCCC2)c2nc(Nc3ccc(N4CCNCC4)c(Cl)c3)ncc12 | 
9 |  | 4550 |  | > 5000 | O=c1ccc2cnc(Nc3ccc(N4CCC(CCCO)CC4)cc3)nc2n1C1CCCC1 | 
10 | 30 | > 5000 | > 5000 | > 5000 | Cc1c(F)c(=O)n(C2CCCC2)c2nc(Nc3ccc(N4CCNCC4)cc3)ncc12 | 
11 | 52 | > 5000 | > 5000 | > 5000 | Cc1cc(=O)n(C2CCCC2)c2nc(Nc3ccc(N4CCCNCC4)cc3)ncc12 | 
12 | 35 | > 5000 | > 5000 | > 5000 | Cc1cc(=O)n(C2CCCC2)c2nc(Nc3ccc(N4CCN(CCO)CC4)cc3)ncc12 | 
13 | 425 | > 5000 | > 5000 |  | Cc1cc(=O)n(C2CCCC2)c2nc(Nc3ccc(N4CCN(C(=O)OC(C)(C)C)CC4)cc3)ncc12 | 
14 | 14 |  |  | > 5000 | Cc1cc(=O)n(C2CCCC2)c2nc(Nc3ccc(N4CCNCC4)cc3)ncc12 | 
15 | 18 | > 5000 | > 5000 | > 5000 | Cc1cc(=O)n(C2CCCC2)c2nc(Nc3ccc(N4CCN(C)CC4)cc3)ncc12 | 
16 | 5 | 365 | 443 | 1870 | Cc1c(I)c(=O)n(C2CCCC2)c2nc(Nc3ccc(N4CCNCC4)cc3)ncc12 | 
17 | 161 | > 5000 | > 5000 | > 5000 | Cc1cc(=O)n(C2CCCC2)c2nc(Nc3ccc(N4CCN(C=O)CC4)cc3)ncc12 | 

Row | IC50 [1] [nM] | IC50 [2] [nM] | IC50 [3] [nM] | IC50 [4] [nM] | Structure (SMILES) | also measured
18 | 260 |  |  | > 5000 | Cc1cc(=O)n(C2CCCC2)c2nc(Nc3ccc(N4CCC(O)C4)cc3)ncc12 (stereo not drawn) | 
19 | 10 | 85 | 28 | 275 | O=c1ccc2cnc(Nc3ccc(N4CCOCC4)cc3)nc2n1C1CCCC1 | 
20 | 265 | > 5000 | > 5000 | > 5000 | Cc1cc(=O)n(C(C)C)c2nc(Nc3ccc(N4CCNCC4)cc3)ncc12 | 
21 | 65 | > 5000 | > 5000 | > 5000 | Cc1cc(=O)n(C2CCCC2)c2nc(Nc3ccc(N4CCNC(C)(C)C4)cc3)ncc12 | 
22 | 16 | 1500 | 1620 | > 5000 | Cc1c(Cl)c(=O)n(C2CCCC2)c2nc(Nc3ccc(N4CCNCC4)cc3)ncc12 | 
23 | 103 | > 5000 | > 5000 | > 5000 | CC(=O)N1CCN(c2ccc(Nc3ncc4c(C)cc(=O)n(C5CCCC5)c4n3)cc2)CC1 | 
24 | 10 | 246 | 660 | 570 | O=c1ccc2cnc(Nc3ccc(N4CCCCC4)cc3)nc2n1C1CCCC1 | 
25 | 114 | > 5000 | > 5000 | > 5000 | Cc1cc(=O)n(C2CCCC2)c2nc(Nc3ccc(N4CCC(CCCO)CC4)cc3)ncc12 | 
26 | 116 | > 5000 | > 5000 | 1120 | Cc1cc(=O)n(C2CCCC2)c2nc(Nc3ccc(N4CCOCC4)cc3)ncc12 | 
27 | 165 | > 5000 |  | > 5000 | Cc1c(C)c2cnc(Nc3ccc(N4CCNCC4)cc3)nc2n(C2CCCC2)c1=O | 
28 | 2650 | > 5000 | > 5000 | > 5000 | O=c1cc(C(F)(F)F)c2cnc(Nc3ccc(N4CCNCC4)cc3)nc2n1C1CCCC1 | 
29 | 180 |  | > 5000 |  | Cc1cc(=O)n(C2CCCC2)c2nc(Nc3ccc(N4CCCCC4)cc3)ncc12 | 
30 | 655 | > 5000 | > 5000 | > 5000 | CCc1cc(=O)n(C2CCCC2)c2nc(Nc3ccc(N4CCNCC4)cc3)ncc12 | 
31 | 25 | 1650 | 1540 | 4120 | CCc1c(C)c2cnc(Nc3ccc(N4CCNCC4)cc3)nc2n(C2CCCC2)c1=O | 
32 | 64 |  |  | > 5000 | Cc1cc(=O)n(C2CCCC2)c2nc(Nc3ccc(N4CCC(N)C4)cc3)ncc12 (stereo not drawn) | 
33 |  | 950 |  | 2610 | Cc1c(Br)c(=O)n(C2CCCC2)c2nc(Nc3ccc(N4CCNCC4)cc3)ncc12 | IC50 [22]: 439 nM

Row | Structure (SMILES) | IC50 [1] [nM] | IC50 [2] [nM] | IC50 [3] [nM] | IC50 [4] [nM] | also measured
34 | CCOC(=O)c1c(C)c2cnc(Nc3ccc(N4CCNCC4)cc3)nc2n(C2CCCC2)c1=O |  | > 5000 | > 5000 | > 5000 | IC50 [9]: 6 nM

From ChEMBL document CHEMBL1143565, “Pyrido[2,3-d]pyrimidin-7-ones as specific inhibitors of cyclin-dependent kinase 4” (J Med Chem, 2005)
